Experiments:
Assay type in all cases: functional
COLO 205 = test: Cytotoxicity against human COLO205 cells after 2 days by sulforhodamine B assay; conditions: COLO 205, 48 h
Summary of the method: (§1)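 NCI60 multi-dose screen, 59 human tumour lines available. Cells exposed to compound across a 5-log mol/L concentration range for 2 days, then fixed and stained with sulphorhodamine B, optical density read. Growth inhibition calculated against time-zero control and untreated cells. GI50 derived from the dose series, average of two replicates.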

ACHN = test: Cytotoxicity against human ACHN cells after 2 days by sulforhodamine B assay; conditions: 48 h; summary of the method: as §1
SK-OV-3 = test: Cytotoxicity against human SKOV3 cells after 2 days by sulforhodamine B assay; conditions: SK-OV-3, 48 h; summary of the method: as §1
T47D = test: Cytotoxicity against human T47D cells after 2 days by sulforhodamine B assay; conditions: 48 h
Summary of the method: (§2)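 NCI DTP NCI60 multi-dose screen (59 human tumour lines available). Cells exposed to compound over a 5-log mol/L concentration range for 2 days, then fixed and stained with sulphorhodamine B, with optical density read. Growth inhibition calculated relative to time-zero cells and untreated cells, giving GI50 (half-maximal growth inhibition concentration). Average of two replicates.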

TK-10 = test: Cytotoxicity against human TK10 cells after 2 days by sulforhodamine B assay; conditions: TK-10, 48 h; summary of the method: as §2
CAKI-1 = test: Cytotoxicity against human CAKI-1 cells after 2 days by sulforhodamine B assay; conditions: CAKI-1, 48 h; summary of the method: as §1
M14 = test: Cytotoxicity against human M14 cells after 2 days by sulforhodamine B assay; conditions: M14, 48 h; summary of the method: as §1
HOP-62 = test: Cytotoxicity against human HOP62 cells after 2 days by sulforhodamine B assay; conditions: HOP-62, 48 h; summary of the method: as §1
SW-620 = test: Cytotoxicity against human SW620 cells after 2 days by sulforhodamine B assay; conditions: SW-620, 48 h; summary of the method: as §2
KM12 = test: Cytotoxicity against human KM12 cells after 2 days by sulforhodamine B assay; conditions: KM12, 48 h; summary of the method: as §1
A498 = test: Cytotoxicity against human A498 cells after 2 days by sulforhodamine B assay; conditions: A498, 48 h; summary of the method: as §1
SK-MEL-28 = test: Cytotoxicity against human SK-MEL-28 cells after 2 days by sulforhodamine B assay; conditions: SK-MEL-28, 48 h; summary of the method: as §1
U-251 = test: Cytotoxicity against human U251 cells after 2 days by sulforhodamine B assay; conditions: U-251, 48 h; summary of the method: as §2
786-0 = test: Cytotoxicity against human 786-0 cells after 2 days by sulforhodamine B assay; conditions: 786-0, 48 h; summary of the method: as §1
SR = test: Cytotoxicity against human SR cells after 2 days by sulforhodamine B assay; conditions: 48 h; summary of the method: as §2
SF-295 = test: Cytotoxicity against human SF295 cells after 2 days by sulforhodamine B assay; conditions: SF-295, 48 h; summary of the method: as §1
OVCAR-3 = test: Cytotoxicity against human OVCAR3 cells after 2 days by sulforhodamine B assay; conditions: OVCAR-3, 48 h; summary of the method: as §1
SNB-19 = test: Cytotoxicity against human SNB19 cells after 2 days by sulforhodamine B assay; conditions: SNB-19, 48 h; summary of the method: as §2
IGROV-1 = test: Cytotoxicity against human IGROV1 cells after 2 days by sulforhodamine B assay; conditions: IGROV-1, 48 h; summary of the method: as §1
UO-31 = test: Cytotoxicity against human UO31 cells after 2 days by sulforhodamine B assay; conditions: UO-31, 48 h; summary of the method: as §2
UACC-257 = test: Cytotoxicity against human UACC257 cells after 2 days by sulforhodamine B assay; conditions: UACC-257, 48 h; summary of the method: as §2
OVCAR-4 = test: Cytotoxicity against human OVCAR4 cells after 2 days by sulforhodamine B assay; conditions: OVCAR-4, 48 h; summary of the method: as §1
UACC-62 = test: Cytotoxicity against human UACC62 cells after 2 days by sulforhodamine B assay; conditions: UACC-62, 48 h; summary of the method: as §2
[1] = Cytotoxicity against human NCI-ADR-RES cells after 2 days by sulforhodamine B assay; conditions: 48 h; summary of the method: as §1
NCI-H522 = test: Cytotoxicity against human NCI-H522 cells after 2 days by sulforhodamine B assay; conditions: NCI-H522, 48 h; summary of the method: as §1
SNB-75 = test: Cytotoxicity against human SNB75 cells after 2 days by sulforhodamine B assay; conditions: SNB-75, 48 h; summary of the method: as §2
LOX IMVI = test: Cytotoxicity against human LOXIMVI cells after 2 days by sulforhodamine B assay; conditions: 48 h; summary of the method: as §1
HT-29 = test: Cytotoxicity against human HT-29 cells after 2 days by sulforhodamine B assay; conditions: HT-29, 48 h; summary of the method: as §1
SK-MEL-5 = test: Cytotoxicity against human SK-MEL-5 cells after 2 days by sulforhodamine B assay; conditions: SK-MEL-5, 48 h; summary of the method: as §1
OVCAR-8 = test: Cytotoxicity against human OVCAR8 cells after 2 days by sulforhodamine B assay; conditions: OVCAR-8, 48 h; summary of the method: as §1
SN12C = test: Cytotoxicity against human SN12C cells after 2 days by sulforhodamine B assay; conditions: 48 h; summary of the method: as §1
[2] = read-out: LC50 (the source's name)

SMILES: CC/C(=C(/c1ccc(OCCN(C)C)cc1)c1ccc(OC(=O)CCC(=O)C2=C(C)/C(=C/c3[nH]c(-c4ccc[nH]4)cc3OC)N=C2C)cc1)c1ccccc1
- GI50 (COLO 205): 1.9 µM
- LC50 (concentration killing 50% of cells) (COLO 205): > 100 µM
- TGI (COLO 205): 7.26 µM
- GI50 (ACHN): 2.61 µM
- LC50 (concentration killing 50% of cells) (ACHN): > 100 µM
- TGI (ACHN): 17.1 µM
- GI50 (SK-OV-3): 7.17 µM
- LC50 (concentration killing 50% of starting cells) (SK-OV-3): > 100 µM
- TGI (SK-OV-3): 30.1 µM
- GI50 (T47D): 1.35 µM
- LC50 (concentration killing 50% of cells) (T47D): > 100 µM
- TGI (T47D): 8.13 µM
- GI50 (TK-10): 4.9 µM
- LC50 (TK-10): 41.7 µM
- TGI (TK-10): 15.8 µM
- GI50 (CAKI-1): 2.69 µM
- LC50 (concentration killing 50% of the cells present at time zero) (CAKI-1): 58.3 µM
- TGI (CAKI-1): 16.1 µM
- GI50 (M14): 2.09 µM
- TGI (M14): 5.19 µM
- CC50 (M14; [2]): > 100 µM
- GI50 (HOP-62): 1.43 µM
- TGI (HOP-62): 4.07 µM
- CC50 (HOP-62; [2]): 49 µM
- GI50 (SW-620): 0.76 µM
- LC50 (concentration killing 50% of cells) (SW-620): > 100 µM
- TGI (SW-620): 2.6 µM
- GI50 (KM12): 1.2 µM
- LC50 (KM12): 46.8 µM
- TGI (KM12): 10.8 µM
- GI50 (A498): 2.96 µM
- LC50 (A498): 44.2 µM
- TGI (A498): 16.8 µM
- GI50 (SK-MEL-28): 2.94 µM
- LC50 (SK-MEL-28): 46.3 µM
- TGI (SK-MEL-28): 12.7 µM
- GI50 (U-251): 1.52 µM
- LC50 (U-251): 33.2 µM
- TGI (U-251): 7.17 µM
- GI50 (786-0): 2.19 µM
- LC50 (concentration killing 50% of cells) (786-0): > 100 µM
- TGI (786-0): 5.77 µM
- GI50 (SR): 0.69 µM
- LC50 (concentration giving 50% net cell kill) (SR): > 100 µM
- TGI (SR): 5.43 µM
- GI50 (SF-295): 2.63 µM
- LC50 (SF-295): > 100 µM
- TGI (SF-295): 9.12 µM
- GI50 (OVCAR-3): 2.11 µM
- LC50 (OVCAR-3): 38.7 µM
- TGI (OVCAR-3): 10.6 µM
- GI50 (SNB-19): 5.49 µM
- TGI (SNB-19): 21.9 µM
- CC50 (SNB-19; [2]): 65.9 µM
- GI50 (IGROV-1): 3.66 µM
- LC50 (IGROV-1): > 100 µM
- TGI (IGROV-1): 15.3 µM
- GI50 (UO-31): 1.7 µM
- LC50 (UO-31): 30.1 µM
- TGI (UO-31): 5.1 µM
- GI50 (UACC-257): 3.39 µM
- TGI (UACC-257): 14.8 µM
- CC50 (UACC-257; [2]): 79.7 µM
- GI50 (OVCAR-4): 1.5 µM
- LC50 (concentration killing 50% of cells) (OVCAR-4): 61.5 µM
- TGI (OVCAR-4): 14.8 µM
- GI50 (UACC-62): 1.81 µM
- TGI (UACC-62): 3.78 µM
- CC50 (UACC-62; [2]): 7.88 µM
- GI50 [1]: 3.63 µM
- TGI [1]: 16.1 µM
- CC50 [1, 2]: 74.5 µM
- GI50 (NCI-H522): 1.95 µM
- LC50 (NCI-H522): 28 µM
- TGI (NCI-H522): 5.89 µM
- GI50 (SNB-75): 2.47 µM
- LC50 (concentration killing 50% of starting cells) (SNB-75): 62.9 µM
- TGI (SNB-75): 9.92 µM
- GI50 (LOX IMVI): 0.44 µM
- LC50 (LOX IMVI): 5.13 µM
- TGI (LOX IMVI): 1.62 µM
- GI50 (HT-29): 0.44 µM
- LC50 (HT-29): 45.7 µM
- TGI (HT-29): 11.1 µM
- GI50 (SK-MEL-5): 1.53 µM
- LC50 (concentration killing 50% of cells) (SK-MEL-5): 5.25 µM
- TGI (SK-MEL-5): 3.22 µM
- GI50 (OVCAR-8): 2.76 µM
- LC50 (OVCAR-8): 68 µM
- TGI (OVCAR-8): 10.9 µM
- GI50 (SN12C): 3.09 µM
- TGI (SN12C): 19.1 µM
- CC50 (SN12C; [2]): 66.6 µM
